Data reported in ChEMBL document CHEMBL1268908, “Design, synthesis, radiolabeling, and in vivo evaluation of carbon-11 labeled N-[2-[4-(3-cyanopyridin-2-yl)piperazin-1-yl]ethyl]-3-methoxybenzamide, a potential positron emission tomography tracer for the dopamine D(4) receptors” (J Med Chem, 2010).

Legend:
Format in all cases: ADME, organism-based, Macaca mulatta
Hippocampus [1] = test: Biodistribution in rhesus monkey hippocampus at 150.3 MBq, iv after 35 mins; settings: in vivo
Outline: (§1)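 Male rhesus monkey under ketamine 10 mg/kg im, head fixed; 20 min 68Ge-68Ga transmission scan, then 90 min dynamic 3D PET (6×0.5, 7×1, 20×2, 8×5 min frames) after iv [11C]-labelled tracer in saline, specific radioactivity about 2.9 TBq/μmol at injection. Regions defined on T1-weighted MRI; uptake expressed as % injected dose per mL.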

[2] = Biodistribution in rhesus monkey cingulate cortex at 170.3 MBq, iv after 17 mins; settings: in vivo, in the assay text read “150.3 MBq” for “170.3 MBq”
Outline: (§2)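 Single male rhesus monkey anesthetized with ketamine 10 mg/kg im, head fixed. Attenuation correction by 20 min 68Ge-68Ga transmission scan. [11C]-tracer in saline (pH 7.4) given iv, specific radioactivity 2.9 TBq/μmol at injection. Dynamic 3D PET emission scan over 90 min in frames of 0.5 to 5 min. MRI T1 images used to define VOIs. Uptake expressed as […].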

[3] = Biodistribution in rhesus monkey occipital lobe at 150.3 MBq, iv after 9.5 mins; settings: in vivo
[4] = Biodistribution in rhesus monkey cerebellum at 150.3 MBq, iv after 62.5 mins; settings: in vivo
Outline: (§3)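 Male rhesus monkey under ketamine (10 mg/kg im) with head fixation. After a 20 min 68Ge-68Ga transmission scan, the [11C]-labelled tracer in saline (pH 7.4) was injected iv, at 2.9 TBq/μmol specific radioactivity at injection. A dynamic 3D PET scan followed over 90 min (6×0.5, 7×1, 20×2, 8×5 min frames). Regions were defined on T1-weighted 1.5 T MRI, and uptake is given as %ID/mL.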

Hippocampus [5] = test: Biodistribution in rhesus monkey hippocampus at 150.3 MBq, iv after 21 mins; settings: in vivo, 0.35 h; outline: as §2
[6] = Biodistribution in rhesus monkey entorhinal cortex at 150.3 MBq, iv after 13 mins; settings: in vivo; outline: as §2
[7] = Biodistribution in rhesus monkey retina at 150.3 MBq, iv after 13 mins; settings: in vivo
[8] = Biodistribution in rhesus monkey cerebellum at 150.3 MBq, iv after 2.75 mins; settings: in vivo, 165 s; outline: as §3
Striatum [9] = test: Biodistribution in rhesus monkey striatum at 150.3 MBq, iv after 39 mins; settings: in vivo, 0.65 h
Striatum [10] = test: Biodistribution in rhesus monkey striatum at 150.3 MBq, iv after 5.5 mins; settings: in vivo
Hippocampus [11] = test: Biodistribution in rhesus monkey hippocampus at 150.3 MBq, iv after 1.75 mins; settings: in vivo, 105 s; outline: as §2
Striatum [12] = test: Biodistribution in rhesus monkey striatum at 150.3 MBq, iv after 11 mins; settings: in vivo
[13] = Biodistribution in rhesus monkey retina at 150.3 MBq, iv after 35 mins; settings: in vivo
[14] = Biodistribution in rhesus monkey entorhinal cortex at 150.3 MBq, iv after 67.5 mins; settings: in vivo, 1.125 h; outline: as §2
[15] = Biodistribution in rhesus monkey occipital lobe at 150.3 MBq, iv after 29 mins; settings: in vivo; outline: as §1
Hippocampus [16] = test: Biodistribution in rhesus monkey hippocampus at 150.3 MBq, iv after 45 mins; settings: in vivo, 0.75 h; outline: as §1
[17] = Biodistribution in rhesus monkey retina at 150.3 MBq, iv after 45 mins; settings: in vivo, 0.75 h
[18] = Biodistribution in rhesus monkey retina at 150.3 MBq, iv after 6.5 mins; settings: in vivo
Hippocampus [19] = test: Biodistribution in rhesus monkey hippocampus at 150.3 MBq, iv after 5.5 mins; settings: in vivo; outline: as §1
[20] = Biodistribution in rhesus monkey entorhinal cortex at 150.3 MBq, iv after 47 mins; settings: in vivo; outline: as §2
Striatum [21] = test: Biodistribution in rhesus monkey striatum at 150.3 MBq, iv after 0.75 mins; settings: in vivo, 45 s
Hippocampus [22] = test: Biodistribution in rhesus monkey hippocampus at 150.3 MBq, iv after 15 mins; settings: in vivo, 0.25 h; outline: as §2
Hippocampus [23] = test: Biodistribution in rhesus monkey hippocampus at 150.3 MBq, iv after 19 mins; settings: in vivo; outline: as §2
[24] = Biodistribution in rhesus monkey cingulate cortex at 150.3 MBq, iv after 67.5 mins; settings: in vivo, 1.125 h; outline: as §2
Striatum [25] = test: Biodistribution in rhesus monkey striatum at 150.3 MBq, iv after 13 mins; settings: in vivo
Striatum [26] = test: Biodistribution in rhesus monkey striatum at 150.3 MBq, iv after 35 mins; settings: in vivo
[27] = Biodistribution in rhesus monkey entorhinal cortex at 150.3 MBq, iv after 1.75 mins; settings: in vivo, 105 s; outline: as §2
[28] = Biodistribution in rhesus monkey entorhinal cortex at 150.3 MBq, iv after 19 mins; settings: in vivo; outline: as §2
[29] = Biodistribution in rhesus monkey retina at 150.3 MBq, iv after 52.5 mins; settings: in vivo, 0.875 h
[30] = Biodistribution in rhesus monkey cingulate cortex at 150.3 MBq, iv after 5.5 mins; settings: in vivo; outline: as §2
[31] = Biodistribution in rhesus monkey cerebellum at 150.3 MBq, iv after 37 mins; settings: in vivo; outline: as §3
[32] = Biodistribution in rhesus monkey cingulate cortex at 150.3 MBq, iv after 77.5 mins; settings: in vivo; outline: as §2
Hippocampus [33] = test: Biodistribution in rhesus monkey hippocampus at 150.3 MBq, iv after 11 mins; settings: in vivo; outline: as §2
Hippocampus [34] = test: Biodistribution in rhesus monkey hippocampus at 150.3 MBq, iv after 47 mins; settings: in vivo; outline: as §1
[35] = Biodistribution in rhesus monkey occipital lobe at 150.3 MBq, iv after 52.5 mins; settings: in vivo, 0.875 h
Striatum [36] = test: Biodistribution in rhesus monkey striatum at 150.3 MBq, iv after 0.25 mins; settings: in vivo, 15 s
[37] = Biodistribution in rhesus monkey occipital lobe at 150.3 MBq, iv after 31 mins; settings: in vivo; outline: as §1
Striatum [38] = test: Biodistribution in rhesus monkey striatum at 150.3 MBq, iv after 49 mins; settings: in vivo
[39] = Biodistribution in rhesus monkey retina at 150.3 MBq, iv after 19 mins; settings: in vivo
[40] = Biodistribution in rhesus monkey cingulate cortex at 150.3 MBq, iv after 37 mins; settings: in vivo; outline: as §3
[41] = Biodistribution in rhesus monkey occipital lobe at 150.3 MBq, iv after 77.5 mins; settings: in vivo
Hippocampus [42] = test: Biodistribution in rhesus monkey hippocampus at 150.3 MBq, iv after 62.5 mins; settings: in vivo; outline: as §1
[43] = Biodistribution in rhesus monkey cingulate cortex at 150.3 MBq, iv after 4.5 mins; settings: in vivo, 0.075 h; outline: as §3
Hippocampus [44] = test: Biodistribution in rhesus monkey hippocampus at 150.3 MBq, iv after 43 mins; settings: in vivo; outline: as §1
Striatum [45] = test: Biodistribution in rhesus monkey striatum at 150.3 MBq, iv after 57.5 mins; settings: in vivo
[46] = Biodistribution in rhesus monkey cerebellum at 150.3 MBq, iv after 5.5 mins; settings: in vivo; outline: as §3
[47] = Biodistribution in rhesus monkey entorhinal cortex at 150.3 MBq, iv after 23 mins; settings: in vivo; outline: as §2
Hippocampus [48] = test: Biodistribution in rhesus monkey hippocampus at 150.3 MBq, iv after 23 mins; settings: in vivo; outline: as §2

Drug uptake (Hippocampus [1]): 12.16 kBq/ml
Drug uptake [2]: 18.9122 kBq/ml
Drug uptake [3]: 25.01 kBq/ml
Drug uptake [4]: 8.418 kBq/ml
Drug uptake (Hippocampus [5]): 17.71 kBq/ml
Drug uptake [6]: 22.48 kBq/ml
Drug uptake [7]: 50.22 kBq/ml
Drug uptake [8]: 41.81 kBq/ml
Drug uptake (Striatum [9]): 11.52 kBq/ml
Drug uptake (Striatum [10]): 39.4 kBq/ml
Drug uptake (Hippocampus [11]): 50.86 kBq/ml
Drug uptake (Striatum [12]): 28.08 kBq/ml
Drug uptake [13]: 57.58 kBq/ml
Drug uptake [14]: 7.481 kBq/ml
Drug uptake [15]: 13.8 kBq/ml
Drug uptake (Hippocampus [16]): 10.64 kBq/ml
Drug uptake [17]: 56.64 kBq/ml
Drug uptake [18]: 44.54 kBq/ml
Drug uptake (Hippocampus [19]): 39.36 kBq/ml
Drug uptake [20]: 11.44 kBq/ml
Drug uptake (Striatum [21]): 64.38 kBq/ml
Drug uptake (Hippocampus [22]): 20.97 kBq/ml
Drug uptake (Hippocampus [23]): 18.77 kBq/ml
Drug uptake [24]: 9.959 kBq/ml
Drug uptake (Striatum [25]): 24.68 kBq/ml
Drug uptake (Striatum [26]): 13.39 kBq/ml
Drug uptake [27]: 39.28 kBq/ml
Drug uptake [28]: 21.93 kBq/ml
Drug uptake [29]: 55.05 kBq/ml
Drug uptake [30]: 36.57 kBq/ml
Drug uptake [31]: 11.56 kBq/ml
Drug uptake [32]: 9.3 kBq/ml
Drug uptake (Hippocampus [33]): 27 kBq/ml
Drug uptake (Hippocampus [34]): 9.35 kBq/ml
Drug uptake [35]: 9.487 kBq/ml
Drug uptake (Striatum [36]): 42.71 kBq/ml
Drug uptake [37]: 12.89 kBq/ml
Drug uptake (Striatum [38]): 10.09 kBq/ml
Drug uptake [39]: 53.57 kBq/ml
Drug uptake [40]: 11.95 kBq/ml
Drug uptake [41]: 8.127 kBq/ml
Drug uptake (Hippocampus [42]): 8.242 kBq/ml
Drug uptake [43]: 39.8367 kBq/ml
Drug uptake (Hippocampus [44]): 10.83 kBq/ml
Drug uptake (Striatum [45]): 9.776 kBq/ml
Drug uptake [46]: 33.43 kBq/ml
Drug uptake [47]: 16.74 kBq/ml
Drug uptake (Hippocampus [48]): 17.98 kBq/ml
Structure (SMILES): [11CH3]Oc1cccc(C(=O)NCCN2CCN(c3ncccc3C#N)CC2)c1
